# According to ChEMBL document CHEMBL1132965, “Inhibition of Grb2 SH2 domain binding by non-phosphate-containing ligands. 2. 4-(2-Malonyl)phenylalanine as a potent phosphotyrosyl mimetic” (J Med Chem, 2000):
# Target: Growth factor receptor-bound protein 2 (Homo sapiens, UniProt P62993)
# Experiment: Inhibition of Growth factor receptor bound protein 2 binding by ELISA assay method
# Summary of the method: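 Recombinant purified Grb2 SH2-GST fusion protein preincubated with serial inhibitor dilutions, then added to wells coated overnight with biotinylated Shc-derived phosphopeptide (20 ng/mL); blocking with 5% BSA in TBS, washes with 0.1% BSA/TBS. Bound protein detected with anti-GST antibody plus alkaline phosphatase-conjugated goat anti-mouse antibody, p-nitrophenyl phosphate colorimetric read-out. IC50 from serial dilutions, each concentration in triplicate.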
row,SMILES,IC50
1,CC(=O)N[C@@H](Cc1ccc(OCC(=O)O)cc1)C(=O)NC1(C(=O)N[C@@H](CC(N)=O)C(=O)NCCCc2cccc3ccccc23)CCCCC1,68000 nM
2,CC(=O)N[C@@H](Cc1ccc(CP(=O)(O)O)cc1)C(=O)NC1(C(=O)N[C@@H](CC(N)=O)C(=O)NCCCc2cccc3ccccc23)CCCCC1,20 nM
3,Cc1ccc2c(ccn2CCCNC(=O)[C@H](CC(N)=O)NC(=O)C2(NC(=O)[C@H](Cc3ccc(C(C(=O)O)C(=O)O)cc3)NC(=O)C(=O)O)CCCCC2)c1,8 nM
4,CC(=O)N[C@@H](Cc1ccc(OC(C(=O)O)C(=O)O)cc1)C(=O)NC1(C(=O)N[C@@H](CC(N)=O)C(=O)NCCCc2cccc3ccccc23)CCCCC1,2750 nM
5,CC(=O)N[C@@H](Cc1ccc(C(C(=O)O)C(=O)O)cc1)C(=O)NC1(C(=O)N[C@@H](CC(N)=O)C(=O)NCCCc2cccc3ccccc23)CCCCC1,160 nM
6,CC(=O)N[C@@H](Cc1ccc(CC(=O)O)cc1)C(=O)NC1(C(=O)N[C@@H](CC(N)=O)C(=O)NCCCc2cccc3ccccc23)CCCCC1,6400 nM
7,Cc1ccc2c(ccn2CCCNC(=O)[C@H](CC(N)=O)NC(=O)C2(NC(=O)[C@H](Cc3ccc(CP(=O)(O)O)cc3)NC(=O)C(=O)O)CCCCC2)c1,2 nM
8,CC(=O)N[C@@H](Cc1ccc(C(C(=O)O)C(=O)O)cc1)C(=O)NC1(C(=O)N[C@@H](CC(N)=O)C(=O)NCCCn2ccc3cc(C)ccc32)CCCCC1,12 nM
9,CC(=O)N[C@@H](Cc1ccc(CP(=O)(O)O)cc1)C(=O)NC1(C(=O)N[C@@H](CC(N)=O)C(=O)NCCCn2ccc3cc(C)ccc32)CCCCC1,4 nM

# Second part, the molecule after the results:
row,IC50,SMILES
1,1100 nM,NC(=O)C[C@H](NC(=O)C1(NC(=O)[C@H](Cc2ccc(OC(C(=O)O)C(=O)O)cc2)NC(=O)C(=O)O)CCCCC1)C(=O)NCCCc1cccc2ccccc12
2,19000 nM,NC(=O)C[C@H](NC(=O)C1(NC(=O)[C@H](Cc2ccc(OCC(=O)O)cc2)NC(=O)C(=O)O)CCCCC1)C(=O)NCCCc1cccc2ccccc12
3,70 nM,NC(=O)C[C@H](NC(=O)C1(NC(=O)[C@H](Cc2ccc(C(C(=O)O)C(=O)O)cc2)NC(=O)C(=O)O)CCCCC1)C(=O)NCCCc1cccc2ccccc12
4,170 nM,NC(=O)C[C@H](NC(=O)C1(NC(=O)[C@H](Cc2ccc(C(F)(C(=O)O)C(=O)O)cc2)NC(=O)C(=O)O)CCCCC1)C(=O)NCCCc1cccc2ccccc12
5,1000 nM,NC(=O)C[C@H](NC(=O)C1(NC(=O)[C@H](Cc2ccc(CC(=O)O)cc2)NC(=O)C(=O)O)CCCCC1)C(=O)NCCCc1cccc2ccccc12
6,680 nM,CC(=O)N[C@@H](Cc1ccc(C(F)(C(=O)O)C(=O)O)cc1)C(=O)NC1(C(=O)N[C@@H](CC(N)=O)C(=O)NCCCc2cccc3ccccc23)CCCCC1
7,50 nM,NC(=O)C[C@H](NC(=O)C1(NC(=O)[C@H](Cc2ccc(CP(=O)(O)O)cc2)NC(=O)C(=O)O)CCCCC1)C(=O)NCCCc1cccc2ccccc12
